# Assays:
# [1] = melting temperature; fluorescence melt of hairpins on a sequencing array, two-state fit, raised by 9.35 °C to match UV melts; conditions: sodium 0.088 M
# Summary of the method: (§1)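 Library hairpins on a sequenced MiSeq flow cell carried annealed Cy3 and quencher oligos, and their Cy3 fluorescence was imaged in 50 mM Na-HEPES pH 8.0 with 25 mM NaCl, in 2.5 °C steps up to 60 °C. Signals were normalised to Cy3 before quenching and to control constructs. Melting temperature and folding enthalpy were obtained from bootstrapped two-state fits, combined by inverse-variance weighting across four replicates, and the fitted temperatures were then raised by 9.35 °C to match UV melts.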
# [2] = folding enthalpy; higher = less favourable; fluorescence melt of hairpins on a sequencing array, two-state fit; conditions: sodium 0.088 M
# Summary of the method: as §1
Sequence,Tm [1],folding enthalpy [2]
GATCAGGTACTGATC ((((((...)))))),61.4 °C,-41.1 kcal/mol
GGCCCCGAAAGGGTTGCC ((((((....)))..))),55.3 °C,-16.3 kcal/mol
GCCTGAGCGAAAGCTGGC (((..(((....)))))),52.6 °C,-25.7 kcal/mol
GATCGAGGCCTCGATC ((((((....)))))),62.2 °C,-49.1 kcal/mol
GATCGCGGTTGCGATC ((((((....)))))),68.9 °C,-25.1 kcal/mol
GCTTGGGGAAACCCAGGC ((.((((....)))).)),52.4 °C,-36.8 kcal/mol
GACGATCCGAAAGGAGTC (((..(((....)))))),39.8 °C,-22.1 kcal/mol
GACTCCCGAAAGGGCGTC (((.(((....))).))),53.5 °C,-27.3 kcal/mol
GCTTGTCGAAAGACTAGC (((.(((....))).))),53.9 °C,-34 kcal/mol
GCTAACCGAAAGGTCAGC (((.(((....))).))),49.7 °C,-29.7 kcal/mol
GGTGTTCGAAAGAAGACC (((.(((....))).))),50.5 °C,-40.4 kcal/mol
GCGCGAGGAAACTTGCGC ((((.((....)).)))),65.6 °C,-38.1 kcal/mol
CGAACGGAAACGTCTCG ((((((....))).))),36.8 °C,-29.3 kcal/mol
GGGGACGAAAGTCGACCC ((((((....)))..))),48.9 °C,-18.3 kcal/mol
GCGAGCGAAAGCTGGCGC ((((((....)))..))),68.7 °C,-25 kcal/mol
GATGGAGGAAACTCCGTC ((.((((....)))).)),48.9 °C,-31.9 kcal/mol
GTAACCGGAAACGGCTAC (((.(((....))).))),42.9 °C,-25.9 kcal/mol
GCCTTGCGAAAGCCAAGC ((.(.((....)).).)),39 °C,-8.85 kcal/mol
GTGCAGGCGAAAGCCCAC (((..(((....)))))),48.9 °C,-10.8 kcal/mol
CGTGATCGGAAACGAACG (((..(((....)))))),28.6 °C,-8.71 kcal/mol
GACCGTACGAAAGTAGTC (((..(((....)))))),26.5 °C,-13.1 kcal/mol
GGTTCTGGAAACAGAGTC (..((((....))))..),28.1 °C,-11.8 kcal/mol
GGACCGGGAAACCGGCCC ((.((((....)))).)),57.9 °C,-19.9 kcal/mol

Sequence,Tm [1],folding enthalpy [2]
GCTTCGCGAAAGCTAAGC ((((.((....)).)))),57.2 °C,-20.5 kcal/mol
GCAACCACGAAAGTGTGC (((..(((....)))))),41.7 °C,-17.4 kcal/mol
GCGAACGAAAGTTTCGC ((((((....))).))),60 °C,-36.7 kcal/mol
GTTCTTCGAAAGAATAAC (((.(((....))).))),33.6 °C,-15.6 kcal/mol
CGTTCGGAAACGACGACG ((((((....)))..))),37.5 °C,-15.9 kcal/mol
GATCGGCGATCCGATC ((((((....)))))),55 °C,-35.3 kcal/mol
GCGGGTAGCCGC ((((....)))),64 °C,-24.2 kcal/mol
GCGAGGCGAAAGCTTGGC ((.(.((....)).).)),46.1 °C,-12.1 kcal/mol
GCCTACGAAAGTAAGGC ((((((....))).))),56.9 °C,-31.3 kcal/mol
GCATGTGGAAACACACGC ((.((((....)))).)),46 °C,-25.8 kcal/mol
GATCAGAGGGCTGATC ((((((....)))))),47.7 °C,-39.2 kcal/mol
GCCTAGCGAAAGCAACGC ((.(.((....)).).)),23.8 °C,-8.35 kcal/mol
GATCGTCCAACGATC ((((((...)))))),55.6 °C,-39.4 kcal/mol
GTTGGTGGAAACATCGAC ((.(.((....)).).)),35.1 °C,-21.1 kcal/mol
GATCTCTGGTGAGATC ((((((....)))))),52.4 °C,-34.1 kcal/mol
GCTCAGCGAAAGCTGTGC ((.((((....)))).)),64.2 °C,-21.5 kcal/mol
GCATTGCGAAAGCATCGC ((..(((....)))..)),52.9 °C,-11.8 kcal/mol
CGCGGAAGAGTCCGCG ((((((....)))))),62.6 °C,-36 kcal/mol
GCATGGGCGAAAGCCTGC (((..(((....)))))),48.7 °C,-16.3 kcal/mol
GATCCATTTGTGGATC ((((((....)))))),54.7 °C,-44.5 kcal/mol
GATCTTTAAGAAGATC ((((((....)))))),41.5 °C,-34.9 kcal/mol
GTGAAGGGAAACCTCCAC (((.(((....))).))),38.5 °C,-19.9 kcal/mol
GTGGTGGGAAACTACCGC (.(((.(....).))).),42.7 °C,-28.4 kcal/mol

Sequence,Tm [1],folding enthalpy [2]
GGCCATCCGAAAGGAGCC (((..(((....)))))),42.8 °C,-20.1 kcal/mol
GCTTAAACGAAAGTTAGC (((..(((....)))))),33.9 °C,-16.2 kcal/mol
GATCGGGAGCCCGATC ((((((....)))))),55.5 °C,-36.5 kcal/mol
GATCACAAAAGTGATC ((((((....)))))),54.7 °C,-36.8 kcal/mol
GATCGTTGCAACGATC ((((((....)))))),59.2 °C,-59.5 kcal/mol
CGCCCGGAAACGGAGGCG ((((((....)))..))),53.8 °C,-32.5 kcal/mol
GCGGGTACGAAAGTACGC (((..(((....)))))),51.5 °C,-13.8 kcal/mol
GATCGAAAGGTCGATC ((((((....)))))),47.7 °C,-28.7 kcal/mol
GAGTTGGGAAACTAGCTC (((.(.(....).).))),29 °C,-15 kcal/mol
GCAAGCCGAAAGGCTGC (((.(((....)))))),68.5 °C,-18.8 kcal/mol
GCATACGAAAGTAGTGC ((((((....))).))),44.6 °C,-24.1 kcal/mol
GGCACATCGAAAGATGCC (((..(((....)))))),42.8 °C,-14.7 kcal/mol
GAGATCGGAAACGACCTC (((.(((....))).))),42.5 °C,-29.8 kcal/mol
GATCCTCGACAGGATC ((((((....)))))),48.5 °C,-35.6 kcal/mol
GAGAAGGGAAACTTTCTC (((((.(....).))))),31.8 °C,-22.7 kcal/mol
GTCCTGGGAAACCAAGAC (((.(((....))).))),34.5 °C,-22.4 kcal/mol
GTTGTAGGAAACCACAAC (((((.(....).))))),39.9 °C,-32.5 kcal/mol
GTGCCACCGAAAGGTCAC (((..(((....)))))),50.5 °C,-9.49 kcal/mol
GATCTCCCCCGAGATC ((((((....)))))),51.5 °C,-36 kcal/mol
GCGTTGAAAAACGC (((((....))))),61.2 °C,-30.2 kcal/mol
GCGCCGCGAAAGCGAGGC ((..(((....)))..)),54.8 °C,-13.7 kcal/mol
GGAAACGAAAGTTGATCC ((((((....)))..))),29.3 °C,-14.5 kcal/mol
GGGTTGGGAAACTAGCCC (((.(.(....).).))),42 °C,-21.4 kcal/mol

Sequence,Tm [1],folding enthalpy [2]
GGTGTCGAAAGACCGACC ((((((....)))..))),39.1 °C,-14.9 kcal/mol
GTCGGGCCGAAAGGCGAC (((..(((....)))))),51 °C,-14.5 kcal/mol
GCGTCGCACGC ((((...)))),64.5 °C,-17.5 kcal/mol
GTATTTGGAAACAAATAC (((((((....))))))),50.5 °C,-44.3 kcal/mol
GAGCACGGAAACACGCTC ((((..(....)..)))),37 °C,-28.3 kcal/mol
CGAGGCCGGAAACGGTCG (((..(((....)))))),48.5 °C,-19.7 kcal/mol
GCGTGCGAAAGCAGCCGC ((((((....)))..))),55.2 °C,-19 kcal/mol
GCGGATGCGAAAGCACGC (((..(((....)))))),56.6 °C,-15.8 kcal/mol
GACGGGGAAACCCGTC ((((((....)))))),68 °C,-37.9 kcal/mol
GTAGTTGGAAACAATTAC (((.(((....))).))),34.2 °C,-23.4 kcal/mol
GCATATCCGAAAGGATGC (((..(((....)))))),43.5 °C,-15.2 kcal/mol
GGATACGAAAGTAGTCC ((((((....))).))),40.4 °C,-20.6 kcal/mol
GTTCTCGAAAGAGGTAAC ((((((....)))..))),22.7 °C,-8.25 kcal/mol
GATCTCCCATGAGATC ((((((....)))))),51.6 °C,-34.4 kcal/mol
GTCCATGAAAATGGAC ((((((....)))))),62.4 °C,-31.7 kcal/mol
GAGCTCACGAAAGTGCTC (((..(((....)))))),44.4 °C,-20.8 kcal/mol
GTAAGTCCGAAAGGATAC (((..(((....)))))),25.9 °C,-10.1 kcal/mol
GGCCTTGGAAACAGGGCC ((((.((....)).)))),57.1 °C,-46 kcal/mol
GAGGCCCGAAAGGGTCTC (((.(((....))).))),67.4 °C,-31.6 kcal/mol
GATCGGCCGAAAGGCATC (((..(((....)))))),26.9 °C,-6.97 kcal/mol
GGGAAAACGAAAGTTCCC (((..(((....)))))),43.5 °C,-27.1 kcal/mol
GGGGACGAAAGTCACCC ((((((....))).))),65.7 °C,-17.6 kcal/mol
GCCCCCGAAAGGGCCGGC ((((((....)))..))),54.3 °C,-16.4 kcal/mol

# — the array DNA melting data of Ke et al. (doi:10.1101/2024.01.08.574731)
